The target in assay [1] is T1, Ribosyldihydronicotinamide dehydrogenase [quinone] (Homo sapiens) (UniProt P16083).
T1 sequence (whole entry): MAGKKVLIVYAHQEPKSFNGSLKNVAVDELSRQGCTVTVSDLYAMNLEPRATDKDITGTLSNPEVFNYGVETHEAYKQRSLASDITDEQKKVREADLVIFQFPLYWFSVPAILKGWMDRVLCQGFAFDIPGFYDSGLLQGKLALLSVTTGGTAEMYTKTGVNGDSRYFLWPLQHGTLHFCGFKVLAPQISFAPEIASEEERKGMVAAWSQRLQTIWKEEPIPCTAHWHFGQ
In words: Inhibition of recombinant human NQO2 assessed as change in rate of decolouration of DCPIP at 10 uM measured over 1 min by spectrophotometric method. Put shortly:
(§1)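 The NQO2 enzymatic activity was followed spectrophotometrically as the decolouration of the blue redox dye 2,6-dichlorophenolindophenol (DCPIP) at pH 7.4.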

Assay [2] addresses T2, Ribosyldihydronicotinamide dehydrogenase [quinone] (Homo sapiens, UniProt P16083).
T2 sequence (P16083 whole entry): T1 sequence (whole entry)
In words: Inhibition of recombinant human NQO2 assessed as change in rate of decolouration of DCPIP measured over 1 min by spectrophotometric method. Put shortly: as §1

The next assay has as its system Plasmodium falciparum. In words: Antimalarial activity against Plasmodium falciparum 3D7 asexual cultures grown under 5% haematocrit assessed as decrease in parasite DNA level by flow cytometry. Format: functional, organism-based. On the technique in general: In flow cytometry, cells or beads pass a laser one at a time.

Structures are written as SMILES. Active and inactive are the calls of the source. The rule behind the calls is not given here.

What is called IC50 is the point on the concentration scale where inhibition reaches its midpoint.

With `CC(=O)Nc1ccc(-c2ccc(-c3ccccc3)o2)cc1`, the inhibition result in assay [1] was “inactive”.
For the molecule `COC(=N)c1ccc(-c2ccc(-c3ccccc3)o2)cc1`, the inhibition entry in assay [1] was “inactive”.
As for `CC(=O)Nc1cccc(-c2ccc(-c3ccccc3)o2)c1`, in assay [2], the IC50 was determined as 1140 nM.
As for `CC(=N)Nc1ccc(-c2ccc(-c3ccccc3)o2)cc1`, the IC50 in the assay on Plasmodium falciparum was 770 nM. In assay [1], the inhibition entry is “inactive”.
Regarding `CC(=O)Nc1cccc(-c2ccc(-c3ccccc3)s2)c1`, in assay [2], the concentration for half-maximal inhibition (IC50) was found to be 2000 nM.
For the molecule `Cc1oc(-c2ccc(C(=N)N)cc2)cc1-c1ccccc1`, the inhibition entry in assay [1] is “inactive”.
For the molecule `N=C(NO)c1ccc(-c2ccc(-c3ccccc3)o2)cc1`, the inhibition result in assay [1] is “inactive”.
As to `CC(=N)Nc1ccc(-c2ccc(-c3ccccc3)s2)cc1`, the IC50 in the assay with Plasmodium falciparum is 970 nM. For the same molecule, in assay [1], the inhibition entry is “inactive”.
For the molecule `N=C(N)c1ccc(-c2ccc(-c3ccccc3)s2)cc1`, the IC50 amounted to 773 nM in assay [2] and 18900 nM in the assay with Plasmodium falciparum.
Regarding `N=C(N)c1ccc(-c2ccc(-c3ccccc3)o2)cc1`, in the assay on Plasmodium falciparum, the IC50 amounted to 1500 nM.
Take `N=C(N)c1ccc(-c2nc(-c3ccccc3)c[nH]2)cc1`: the results for the IC50 (in assay [2]; with Plasmodium falciparum) were 1110 nM and 5300 nM, respectively.
Turning to `Cn1cc(-c2ccccc2)nc1-c1ccc(C(=N)N)cc1`, in assay [1], the inhibition result was “inactive”.
As for `N=C(N)c1ccc(-c2ccc(-c3ccc(C(=N)N)cc3)o2)cc1` [FURAMIDINE], in the assay with Plasmodium falciparum, the IC50 was 0.5 nM.
